ChEMBL document CHEMBL1275265, “Synthesis and biological evaluation of N-antipyrine-4-substituted amino-3-chloromaleimide derivatives” (Eur J Med Chem, 2010)
In brackets after ≈: the same amount, converted by molar mass. Activity calls are given as the source filed them. No cut-off for these calls is given here.

How the values were obtained:
Proteus mirabilis = test: Antibacterial activity against Proteus mirabilis ATCC 25933 at < 100 ug/mL by agar dilution method; assay type: functional, organism-based
Method in brief: (§1)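 Agar dilution on 1 mL Mueller-Hinton agar slants. Compounds were serially two-fold diluted in DMSO (final DMSO ≤2%) to give 10–100 µg/mL in the medium. Bacteria were grown on MHA at 35 °C for 24 h, suspended in 0.86% saline at 1.5 × 10^8 cell/mL (0.5 McFarland), and 1 µL was added per slant. Slants were incubated at 35 °C. Drug-free blank included; each assay run three times; MIC recorded.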

Candida albicans = test: Antifungal activity against Candida albicans ATCC 10231 by agar dilution method; assay type: functional, organism-based
Method in brief: (§2)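 Yeasts were grown on Sabouraud dextrose agar and adjusted to 1.0–5.0 × 10^6 cell/mL (0.5 McFarland). Agar dilution used 1 mL SDA slants holding two-fold DMSO dilutions of compound at 10–100 µg/mL, with final DMSO ≤2%. 1 µL of inoculum was added per slant, then incubated at 35 °C. Drug-free blank and ketoconazole positive control included; triplicate runs; MIC read.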

Microsporum canis = test: Antifungal activity against Microsporum canis C112 by agar dilution method; assay type: functional, organism-based
Method in brief: (§3)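 Filamentous fungi (hyalohyphomycetes, dermatophytes) were grown on SDA. Spore suspensions were set to 1.0–5.0 × 10^6 spores/mL by hemocytometer count. 1 µL was inoculated onto 1 mL SDA slants holding compound at 10–100 µg/mL (two-fold DMSO dilutions, final DMSO ≤2%), then incubated at 28–30 °C. Drug-free blank and ketoconazole control included; repeated three times; MIC determined.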

Mus musculus [1] = test: Antinociceptive activity in Swiss mouse assessed as inhibition of acetic acid-induced abdominal contraction at 0.1 to 100 mg/kg, ip administered 30 mins before acetic acid challenge measured after 20 mins relative to control; assay type: functional, Abdominal cavity; conditions: dose mg/kg 0.1-100; route intraperitoneal
Method in brief: (§4)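 Writhing dose-response in mice: compounds at 0.1–10 mg/kg and standard drugs at 10–100 mg/kg, i.p. in Tween 80/saline, 30 min before i.p. 0.6% acetic acid. Constrictions and stretches were counted for 20 min at 20–22 °C, with six to eight animals per group. ID50 (dose halving the response versus control) was given as geometric mean with 95% confidence limits.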

Aspergillus flavus = test: Antifungal activity against Aspergillus flavus ATCC 9170 by agar dilution method; assay type: functional, organism-based; method in brief: as §3
Staphylococcus aureus = test: Antibacterial activity against Staphylococcus aureus ATCC 6538P at < 100 ug/mL by agar dilution method; assay type: functional, organism-based; method in brief: as §1
Mus musculus [2] = test: Antinociceptive activity in ip dosed Swiss mouse assessed as inhibition of acetic acid-induced abdominal contraction administered 30 mins before acetic acid challenge measured after 20 mins; assay type: functional; conditions: Abdominal cavity, read-out: ID50 (the source's name); method in brief: as §4
[3] = test system: Staphylococcus saprophyticus; test: Antibacterial activity against Staphylococcus saprophyticus ATCC 35552 at < 100 ug/mL by agar dilution method; assay type: functional, organism-based; method in brief: as §1
Pseudomonas aeruginosa = test: Antibacterial activity against Pseudomonas aeruginosa ATCC 27853 at < 100 ug/mL by agar dilution method; assay type: functional, organism-based; method in brief: as §1
Mus musculus [4] = test: Ratio of metamizole ID50 to compound ID50 for inhibition of acetic acid-induced abdominal contraction in ip dosed Swiss mouse; assay type: functional, Abdominal cavity
Nannizzia gypsea = test: Antifungal activity against Microsporum gypseum C115 by agar dilution method; assay type: functional; method in brief: as §3
Trichophyton rubrum = test: Antifungal activity against Trichophyton rubrum C137 by agar dilution method; assay type: functional; method in brief: as §3
Mus musculus [5] = test: Antinociceptive activity in Swiss mouse assessed as inhibition of acetic acid-induced writhing at 10 mg/kg, ip administered 30 mins before acetic acid challenge measured after 20 mins relative to control; assay type: functional; conditions: route intraperitoneal
Method in brief: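 Mice were given 10 mg/kg i.p. in Tween 80/0.9% NaCl (Tween ≤5%) 30 min before i.p. 0.6% acetic acid, at 20–22 °C. Abdominal constrictions plus hind-limb stretching were counted cumulatively over 20 min in individual funnels. Groups of six, randomized and blinded. Inhibition was calculated versus vehicle controls (10 ml/kg i.p.); ANOVA with Dunnett's test.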

[6] = Toxicity in Artemia salina assessed as mortality after 24 hrs; assay type: organism-based; conditions: in vivo
Method in brief: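 Artemia salina hatched at pH 9.0 (Na2CO3), 25 °C, strong aeration, continuous light (2000 Lux). Phototropic nauplii were collected about 12 h after hatching, and groups of 10 were exposed per well to various compound concentrations for 24 h. Survivors were counted and % deaths calculated.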

Bacillus cereus = test: Antibacterial activity against Bacillus cereus ATCC 14579 at < 100 ug/mL by agar dilution method; assay type: functional; method in brief: as §1
Pichia kudriavzevii = test: Antifungal activity against Candida krusei ATCC 6582 by agar dilution method; assay type: functional, organism-based; method in brief: as §2
Streptococcus agalactiae = test: Antibacterial activity against Streptococcus agalactiae ATCC 13813 at < 100 ug/mL by agar dilution method; assay type: functional; method in brief: as §1
Aspergillus niger = test: Antifungal activity against Aspergillus niger ATCC 9092 by agar dilution method; assay type: functional, organism-based; method in brief: as §3
Aspergillus fumigatus = test: Antifungal activity against Aspergillus fumigatus ATCC 26934 by agar dilution method; assay type: functional; method in brief: as §3
Salmonella typhimurium = test: Antibacterial activity against Salmonella Typhimurium ATCC 14028 at < 100 ug/mL by agar dilution method; assay type: functional, organism-based; conditions: Salmonella enterica subsp. enterica serovar Typhimurium; method in brief: as §1
[7] = test system: Trichophyton mentagrophytes; test: Antifungal activity against Trichophyton mentagrophytes ATCC 9972 by agar dilution method; assay type: functional; method in brief: as §3
Mus musculus [8] = test: Ratio of acetyl salicylic acid ID50 to compound ID50 for inhibition of acetic acid-induced abdominal contraction in ip dosed Swiss mouse; assay type: functional, Abdominal cavity
Escherichia coli = test: Antibacterial activity against Escherichia coli ATCC 11775 at < 100 ug/mL by agar dilution method; assay type: functional, organism-based; method in brief: as §1
Rhizopus = test: Antifungal activity against Rhizopus CL35 by agar dilution method; assay type: functional; method in brief: as §3
Bacillus subtilis = test: Antibacterial activity against Bacillus subtilis ATCC 23858 at < 100 ug/mL by agar dilution method; assay type: functional, organism-based; method in brief: as §1
Cryptococcus neoformans = test: Antifungal activity against Cryptococcus neoformans ATCC 32264 by agar dilution method; assay type: functional; method in brief: as §2
Mus musculus [9] = test: Antinociceptive activity in Swiss mouse assessed as inhibition of formalin-induced paw licking activity at 10 mg/kg, ip administered 30 mins before formalin challenge measured after 15 to 30 mins; assay type: functional; conditions: route intraperitoneal
Method in brief: (§5)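 Formalin test in mice pretreated i.p. with vehicle or 10 mg/kg test agent 30 min before formalin injection. Animals were acclimatized 5 min in a glass cylinder with an angled mirror. Licking time was recorded for the early phase (0–5 min) and the late phase (15–30 min) after formalin. Values are mean ± S.E.M.; ANOVA with Dunnett's test.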

Mus musculus [10] = test: Antinociceptive activity in Swiss mouse assessed as inhibition of formalin-induced paw licking activity at 10 mg/kg, ip administered 30 mins before formalin challenge measured after 5 mins; assay type: functional; conditions: route intraperitoneal; method in brief: as §5
Enterobacter cloacae = test: Antibacterial activity against Enterobacter cloacae ATCC 35030 at < 100 ug/mL by agar dilution method; assay type: functional, organism-based; method in brief: as §1

Structure (SMILES)	Activity (Proteus mirabilis)	Activity (Candida albicans)	Activity (Microsporum canis)	Activity (Aspergillus flavus)	Activity (Staphylococcus aureus)	Activity [3]	Activity (Pseudomonas aeruginosa)	MIC (Nannizzia gypsea)	MIC (Trichophyton rubrum)	inhibition in vivo at 10 mg/kg (Mus musculus [5])	LC50 at 24 h [6]	Activity (Bacillus cereus)	Activity (Pichia kudriavzevii)	Activity (Streptococcus agalactiae)	Activity (Aspergillus niger)	MIC (Aspergillus fumigatus)	Activity (Salmonella typhimurium)	Activity (Escherichia coli)	Activity (Bacillus subtilis)	Activity (Enterobacter cloacae)	other results
Cc1c(N2C(=O)C(Cl)=C(Nc3ccc(F)cc3)C2=O)c(=O)n(-c2ccccc2)n1C	inactive	Active	Active	Active	inactive	inactive	inactive	100 µg/mL (≈ 234 µM)	> 100 µg/mL	93.2%	> 1000 µg/mL	inactive	Active	inactive	Active	> 100 µg/mL	inactive	inactive	inactive	inactive	inhibition (INH) (Mus musculus [1]): 96.7%; ED50 (Mus musculus [2]): 0.73 µmol/kg; Ratio (Mus musculus [4]): 222; MIC [7]: > 100 µg/mL; Ratio (Mus musculus [8]): 182; MIC (Rhizopus): > 100 µg/mL; MIC (Cryptococcus neoformans): > 100 µg/mL; inhibition in vivo at 10 mg/kg (Mus musculus [9]): 4.5%; inhibition in vivo at 10 mg/kg (Mus musculus [10]): 28.9%
Cc1c(N2C(=O)C(Cl)=C(Nc3ccccc3)C2=O)c(=O)n(-c2ccccc2)n1C	inactive	Active	Active	Active	inactive	inactive	inactive	> 100 µg/mL	> 100 µg/mL	71.6%	> 1000 µg/mL	inactive	Active	inactive	Active	> 100 µg/mL	inactive	inactive	inactive	inactive	MIC [7]: > 100 µg/mL; MIC (Rhizopus): 80 µg/mL (≈ 196 µM); MIC (Cryptococcus neoformans): > 100 µg/mL
CC(=O)Oc1ccccc1C(=O)O [ASPIRIN]										35%											inhibition (INH) (Mus musculus [1]): 83%; inhibition in vivo at 10 mg/kg (Mus musculus [9]): 45%; inhibition in vivo at 10 mg/kg (Mus musculus [10]): 16%
Cc1c(N2C(=O)C(Cl)=C(NCc3ccccc3)C2=O)c(=O)n(-c2ccccc2)n1C	inactive	Active	Active	Active	inactive	inactive	inactive	> 100 µg/mL	100 µg/mL (≈ 236 µM)	35.4%	> 1000 µg/mL	inactive	Active	inactive	Active	100 µg/mL (≈ 236 µM)	inactive	inactive	inactive	inactive	MIC [7]: 100 µg/mL (≈ 236 µM); MIC (Rhizopus): > 100 µg/mL; MIC (Cryptococcus neoformans): 40 µg/mL (≈ 94.6 µM)
Cc1c(N2C(=O)C(Cl)=C(Nc3ccc(Br)cc3)C2=O)c(=O)n(-c2ccccc2)n1C	inactive	Active	Active	Active	inactive	inactive	inactive	> 100 µg/mL	> 100 µg/mL	97.5%	> 1000 µg/mL	inactive	Active	inactive	Active	> 100 µg/mL	inactive	inactive	inactive	inactive	inhibition (INH) (Mus musculus [1]): 97.5%; ED50 (Mus musculus [2]): 0.57 µmol/kg; Ratio (Mus musculus [4]): 284; MIC [7]: > 100 µg/mL; Ratio (Mus musculus [8]): 233; MIC (Rhizopus): 100 µg/mL (≈ 205 µM); MIC (Cryptococcus neoformans): > 100 µg/mL; inhibition in vivo at 10 mg/kg (Mus musculus [9]): 22.5%; inhibition in vivo at 10 mg/kg (Mus musculus [10]): 11.4%
Cc1c(N2C(=O)C(Cl)=C(Nc3ccc(Cl)cc3)C2=O)c(=O)n(-c2ccccc2)n1C	inactive				inactive	inactive	inactive			97.4%	> 1000 µg/mL	inactive		inactive			inactive	inactive	inactive	inactive	inhibition (INH) (Mus musculus [1]): 97.4%; ED50 (Mus musculus [2]): 4.05 µmol/kg; Ratio (Mus musculus [8]): 33; inhibition in vivo at 10 mg/kg (Mus musculus [9]): 29.3%; inhibition in vivo at 10 mg/kg (Mus musculus [10]): 28.2%
CCc1ccc(NC2=C(Cl)C(=O)N(c3c(C)n(C)n(-c4ccccc4)c3=O)C2=O)cc1	inactive	Active	Active	Active	inactive	inactive	inactive	100 µg/mL (≈ 229 µM)	> 100 µg/mL	49.5%	> 1000 µg/mL	inactive	Active	inactive	Active	> 100 µg/mL	inactive	inactive	inactive	inactive	MIC [7]: > 100 µg/mL; MIC (Rhizopus): > 100 µg/mL; MIC (Cryptococcus neoformans): > 100 µg/mL
Cc1c(N2C(=O)C(Cl)=C(Nc3ccc(Cl)c(Cl)c3)C2=O)c(=O)n(-c2ccccc2)n1C	inactive	Active	Active	Active	inactive	inactive	inactive	100 µg/mL (≈ 209 µM)	> 100 µg/mL	75%	> 1000 µg/mL	inactive	Active	inactive	Active	> 100 µg/mL	inactive	inactive	inactive	inactive	MIC [7]: > 100 µg/mL; MIC (Rhizopus): 80 µg/mL (≈ 167 µM); MIC (Cryptococcus neoformans): > 100 µg/mL
